From PubChem BioAssay
Measles CPE: protection of cells from measles virus. protection (pct of control), % at 4 µM. 1.5% of 140,000 active. Measles virus-infected cells, CPE protection, absorbance; in the data active = protection mostly above about 24%, no sharp cut-off; inactive = mostly below about 26%
RAM inhibit: yeast RAM network inhibition; AID 868; S. cerevisiae dse1pr::URA3 reporter, 5-FOA growth OD615, 2 d; analog-sensitive cbk1-as2 kinase mutant strain; inhibition, % at 50 µM; 1.8% of 190,000 active;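 active = inhibition above a set limit, 3 SD over mean compound inhibition, cut at about 8.4% in these data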;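 also: 0% = DMSO-only wells with no growth and 100% = 10 µM 1-NA-PP1 full growth; inhibition rescues growth on 5-FOA so higher OD means more RAM inhibition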
INS promoter inh: TRM-6 insulin promoter activity inhibition; TRM-6 cells (human fetal islet line), insulin promoter-eGFP reporter, imaging; reporter expression induced with tamoxifen; 0.9% of 130,000 active; AID 1273; inhibition, % at 2 µM;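 active = inhibition above the mean plus 3 SD, with well images judged a real hit on visual review, cut at about 60% in these data, passing the limit was not always enough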
Yeast life ext: extends the lifespan of yeast | inhibition of the nicotinamide effect, % at 10 µM | 0.68% of 130,000 active | S. cerevisiae growth with nicotinamide, OD615; deaD strain in restrictive glucose medium | AID 775;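 active = inhibition above a set limit, placed 3 SD over the median of all compounds, cut at about 26% in these data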;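 also: 0% = nicotinamide-treated wells and 100% = cells grown without nicotinamide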
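Buffer or medium: CSMM-D glucose medium, restrictive; test system: modified budding yeast, DeaD strain; compound: single dose 10 µM compound, 0.25% DMSO; schedule: culture preincubation 4 h, compound exposure 48 h, both 30 °C; detection: optical density (absorbance) at 615 nm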
Mdm2 ligase inh: Mdm2 E3 ligase (human) inhibition; AID 1230; cell-based MDM2 ubiquitination luciferase reporter, 2 h; 0 = plate control, 100 = twice control, blank-subtracted; signal enhancement, % at 5 µM; Q00987; 0.11% of 210,000 active;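 active = signal enhancement of 30% or more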;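 also: luminescence tracks abundance of the self-degrading MDM2-luciferase fusion protein; higher signal means inhibition of MDM2 E3 ligase activity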
Target sequence (Q00987 whole entry, looked up, the tested form may be a part): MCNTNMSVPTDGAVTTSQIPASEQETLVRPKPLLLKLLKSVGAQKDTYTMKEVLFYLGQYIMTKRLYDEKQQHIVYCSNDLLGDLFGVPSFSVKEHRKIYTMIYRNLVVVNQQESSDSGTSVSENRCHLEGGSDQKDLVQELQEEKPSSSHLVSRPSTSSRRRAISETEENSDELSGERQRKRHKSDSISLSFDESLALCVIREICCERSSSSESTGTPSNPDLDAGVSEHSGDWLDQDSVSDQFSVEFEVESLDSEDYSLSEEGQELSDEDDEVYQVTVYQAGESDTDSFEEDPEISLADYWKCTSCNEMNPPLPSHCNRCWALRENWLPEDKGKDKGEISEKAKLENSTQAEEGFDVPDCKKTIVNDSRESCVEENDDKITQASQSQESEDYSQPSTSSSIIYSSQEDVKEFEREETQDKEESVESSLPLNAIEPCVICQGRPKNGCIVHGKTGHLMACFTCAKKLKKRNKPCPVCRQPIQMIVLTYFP
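System: stable MDM2–luciferase fusion reporter cells / Input: 2000 cells seeded into each well / Schedule: 4 h settle plus 2 h compound, 37 °C / Compound: single-point 5 µM / Buffer or medium: cells held in DMEM / Benchmarks: control and blank well means / Evaluation: percent signal gain over controls, blank-subtracted / Measured by: luciferase luminescence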
BB579 growth dn: reduces growth of yeast BB579 in restrictive medium. S. cerevisiae BB579 growth, OD615, 48 h. inhibition, % at 10 µM. 0.51% of 140,000 active. AID 804;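 active = inhibition above a set limit, 3 SD over the mean compound inhibition, cut at about 44% in these data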
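System: Saccharomyces cerevisiae DeaD strain BB579, replicative lifespan model yeast | Buffer or medium: Restrictive glucose-based CSMM-D medium | Times: 4 h preincubation and 48 h exposure at 30 °C | Detection: OD615 turbidity measurement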
* marks the source's active call; other numbers are inactive results; . = no result given; + = active, no number. Shown are actives, neighbours in structure and some others; about 4% of the full set was active somewhere.

SMILES	Measles CPE	RAM inhibit	INS promoter inh	Yeast life ext	Mdm2 ligase inh	BB579 growth dn
COc1ccc(Cc2nnc(SCC(=O)c3ccc(OC)cc3)o2)cc1	5	8	-42	-6	-3	-81
CCCn1nnnc1-c1cccc(Cl)c1	61*	3	36	-10	-17	-28
Cc1ccc(-n2c(C)cc(C(=O)COC(=O)c3ccc[nH]c3=O)c2C)cc1	22	0	7	-6	-16	93*
CC(C)OC(=O)CSc1nc2c(c(C3CC=CCC3)c1C#N)CCC2 (stereo not drawn)	14	11*	16	-8	-22	-23
Cc1noc(C)c1CSc1nc2sc3c(c2c(=O)n1C)CCCC3	96*	2	3	-10	-18	-28
Cc1ccc(-c2c3c(=O)n(C)c(=O)n(C)c3cn2Cc2ccccc2)cc1	38*	-1	42	16	6	-37
C/C=C/C(=O)OCC(=O)Nc1cc(-c2cc(C)c(C)cc2C)nn1-c1ccccc1	9	6	.	-2	-5	-25
O=C(c1ccc([N+](=O)[O-])cc1)N1CCSC1c1ccccc1 (stereo not drawn)	24*	2	.	-2	-3	0
COc1ccc(/C=C(/C(=O)c2ccc(Cl)cc2Cl)n2cncn2)cc1	2	-2	.	43*	-11	-12
COc1ccc(NC(=O)C2CC(=O)NC(Nc3cccc(C)c3)=N2)cc1 (stereo not drawn)	4	1	5	-12	-6	-36
NC(=O)c1ccsc1NC(=O)c1ccc2c(c1)CCCC2	19	2	-51	-6	.	-15
Cc1cccc(NC(=S)N=Nc2c(O)n(CN3CCOCC3)c3ccccc23)c1C	.	4	78*	-1	-3	10
CC(OC(=O)CC(NC(=O)c1ccccc1Cl)c1ccccc1)C(=O)Nc1cccc(Cl)c1Cl (stereo not drawn)	9	3	.	1	3	-24
OC(COc1ccc2ccccc2c1Br)Cn1cnc(-c2ccccc2)c1 (stereo not drawn)	1	-2	3	-14	-12	93*
O=c1c2ccccc2n(Cc2cccc(F)c2)c(=O)n1C1CCCC1	15	9.3*	.	7	7	-45
O=[N+]([O-])c1cc(/C=N/O)ccc1Sc1ccccc1	7	-1	14	-10	6	79*
CC12C(=O)N(c3cccc4cccnc34)C(=O)C1C1C=CC2C1 (stereo not drawn)	6	1	.	-8	-2	46*
C=CCN1C(C(=O)c2ccccc2)=C(OC(=O)COc2ccccc2)c2ccccc2S1(=O)=O	2	6	-7	-2	4	90*
COc1ccc(C2C(Oc3ccccc3C)C(=O)N2Cc2ccc(F)cc2)cc1OC (stereo not drawn)	9	8.9*	-43	4	-6	-46
O=C(NCCOc1ccccc1)c1ccccc1[N+](=O)[O-]	.	-1	-456	.	-8	.
O=C(O)c1cc([N+](=O)[O-])ccc1N1CCCCC1	21*	1	-15	4	-3	-6
Nc1ccc(O)cc1C(=O)OCC(=O)c1ccc(C2CCCCC2)cc1	3	10*	-21	8	-1	-44
COc1ccccc1NC(=O)C1CCCN(c2nc(C)cc(C)n2)C1 (stereo not drawn)	33*	1	67	.	5	-31
O=C(NC1CC1)C1CCN(C2CCN(C(=O)/C=C/c3ccc(F)cc3)CC2)CC1	.	0	.	.	-3	.
Fc1cccc(C2CCCCN2Cc2nc(C3CC3)no2)c1 (stereo not drawn)	.	0	.	.	-6	.
SMILES	Measles CPE	RAM inhibit	INS promoter inh	Yeast life ext	Mdm2 ligase inh	BB579 growth dn
O=C(Nc1cnn(Cc2ccccc2)c1)NC12CC3CC(CC(C3)C1)C2	23*	2	-40	-9	-8	17
CC1=NNC(=O)C1C(c1ccc(Cl)cc1)C(C#N)C#N (stereo not drawn)	.	.	.	.	-7	.
O=C(O)CC1(CC(=O)Nc2ccc(F)c(Cl)c2)CCCCC1	.	.	.	.	-6	.
O=c1c2ccccc2c(/C=N/c2ncn[nH]2)c(O)n1Cc1ccccc1	7	4	71*	-10	-39	-50
O=C(N/N=C\c1ccc(F)cc1)c1cc(OCC(F)(F)F)ccc1OCC(F)(F)F	37*	4	-16	-23	-13	-34
Cn1c(CNC2CCCCC2)c(C#N)c2ccccc21	4	2	-17	4	-8	-28
Cc1cc(C)c2c(N)c(C(=O)c3ccc(Cl)c(Cl)c3)sc2n1	.	1	70*	.	-15	.
CC1(C)CC(=O)C2=C(C1)OC(N)=C([N+](=O)[O-])C2c1cccs1 (stereo not drawn)	5	0	27	28*	12	-20
COc1ccc(/C=N/NC(=O)c2nc(-c3ccccc3)cc(-c3ccccc3)n2)cc1OC	5	10*	.	-2	-27	-17
CCOC(=O)c1c(NC(=O)c2cc(-c3ccc(O)cc3)on2)sc(C(C)=O)c1C	9	3	0	-4	.	-24
COc1ccc(N2CCN(C(=O)CCCn3c(=O)[nH]c4cc(Cl)ccc4c3=O)CC2)cc1	12	1	74*	-1	-4	-25
COC(=O)C1=C(C)N(c2ccc(C)c(C)c2)/C(=C/c2ccco2)C1=O	.	2	.	.	-44	.
Cc1ccc(O)c(N=Cc2cc(Cc3ccccc3)cc([N+](=O)[O-])c2O)c1	.	0	.	.	-22	.
Cc1cc([N+](=O)[O-])nn1CC(=O)NCc1nc2ccccc2[nH]1	.	-1	31	.	-25	.
COc1ccc(OC)c(NC(=O)Nc2nnc(N3CCCCC3C)s2)c1 (stereo not drawn)	.	.	.	.	-30	.
COc1ccc(N(CC(=O)N2CCN(C)CC2)S(C)(=O)=O)cc1OC	50*	1	.	-24	-31	17
Cc1ccc(S(=O)(=O)c2cc3ccccc3nc2N)cc1	.	1	.	.	-8	.
COc1ccc(/C=C/C(=O)c2c(O)cc(C)oc2=O)c(OC)c1	18	7	-60	-8	-12	-54
COc1ccc(C(=O)NNC(=O)CCn2nnc(-c3ccc(C)cc3)n2)cc1OC	.	9.2*	0	.	-10	.
O=C(c1cnn(-c2ccccc2)c1-n1cccc1)N1CCN(C2CCCCC2)CC1	.	1	.	.	6	.
O=C(OCC#CCSc1nc2ccccc2o1)c1cc2ccccc2o1	5	10*	56	.	3	-48
CC(C)CN=Cc1c(O)c([N+](=O)[O-])cc2oc3c(c12)CCCC3	7	4	.	21	-32	68*
CCOc1ccc2nc(SCC(=O)Nc3nonc3C)[nH]c2c1	.	9.1*	.	.	8	.
CNC(=O)COC(=O)c1cc(-c2ccccc2)nn1-c1ccccc1	.	7	0	.	-11	.
COc1ccc(C(=O)O)cc1F	3	0	79*	-7	-19	4
O=C(CCn1c(=O)oc2ccccc21)Nc1ccc2c(c1)OCCO2	.	.	.	.	-4	.
Cc1ccccc1C(=O)NN1C(=O)CSC1=S	30	0	28	14	-10	-16
